Assay results pooled from the literature.
Each line is one published result; the experiments were not run side by side.

| SMILES | cell line | assay | setting | measurement | result |
| --- | --- | --- | --- | --- | --- |
| CC(C)(C)c1cnc(CSc2cnc(NC(=O)C3CCN(CCCCCCCCSc4cccc5c4CN(C4CCC(=O)NC4=O)C5=O)CC3)s2)o1 (centres unmarked) | HH | cell growth or viability, CCK-8 | 0.2 µM | viability | 0% |
| CCOC(=O)c1nn(-c2cccc(Cl)c2)/c(=N/N=C(\C)c2ccc(NC(=O)c3ccccc3)cc2)s1 | HepG2 | cell growth or viability, MTT | 1.25 µM | viability | 2.72% |
| Cc1sc2c(c1C)C(c1ccc(Cl)cc1)=N[C@@H](CC(=O)NCCCCCCCCNC(=O)COc1cccc3c1C(=O)N(C1CCC(=O)NC1=O)C3=O)c1nnc(C)n1-2 (some centres unmarked) | Ramos | cell growth or viability, ATP luminescence | 72 h | IC50 | 0.012 µM |
| CC(C)(C)c1cnc(CSc2cnc(NC(=O)C3CCN(C(=O)COCCOCCSc4cccc5c4C(=O)N(C4CCC(=O)NC4=O)C5=O)CC3)s2)o1 (centres unmarked) | HH | cell growth or viability, CCK-8 | 0.25 µM | viability | 92.9% |
| C=CC(=O)NC1CCN(c2ncc3ncnc(Nc4ccc(Oc5ccc6c(c5)ncn6C)c(C)c4)c3n2)CC1 | SW 1116 | cell growth or viability | – | EC50 | 0.0152 µM |
| CC(C)(C)c1cnc(CSc2cnc(NC(=O)C3CCN(CCCCCCCSc4cccc5c4C(=O)N(C4CCC(=O)NC4=O)C5=O)CC3)s2)o1 (centres unmarked) | HH | cell growth or viability, CCK-8 | 50 nM | viability | 96% |
| O=C(Nc1ccc(C(F)(F)F)cc1)Nc1cccc([N+](=O)[O-])c1 | LAD2 | degranulation | – | IC50 | 0.37 µM |
| O=C(Nc1ccccc1)Nc1ccc(Oc2nnc(-c3ccc(Cl)cc3)c3ccccc23)cc1 | HepG2 | cell growth or viability, MTT | 0.312 µM | cell death | 93% |
| CCOC1CCN(C(=O)/C=C/c2nn(Cc3cccc(C)c3)c3nc(NC)ncc23)CC1 | OE33 | cell growth or viability, resazurin | 5 days | EC50 | 2.28 µM |
| O=C(Nc1cccc([N+](=O)[O-])c1)Nc1cccc(C(F)(F)F)c1 | LAD2 | degranulation | – | IC50 | 0.28 µM |
| CC(=O)c1nn(-c2ccc(C)cc2)/c(=N/N=C(\C)c2ccc(NC(=O)c3ccccc3)cc2)s1 | HepG2 | cell growth or viability, MTT | 0.312 µM | viability | 5.09% |
| O=C(Nc1ccc([N+](=O)[O-])cc1)Nc1ccc(C(F)(F)F)cc1 | LAD2 | degranulation | – | IC50 | 0.17 µM |
| CC(=NNC(=O)c1cccnc1)c1ccc(Nc2nnc(-c3ccc(Cl)cc3)c3ccccc23)cc1 | HepG2 | cell growth or viability, MTT | 1.25 µM | cell death | 88.1% |
| O=C(Nc1ccccc1)Nc1ccc(C(F)(F)F)cc1 | LAD2 | degranulation | – | IC50 | 8.31 µM |
| CC(=NNC(=S)Nc1ccccc1)c1ccc(Nc2nnc(-c3ccc(Cl)cc3)c3ccccc23)cc1 | HepG2 | cell growth or viability, MTT | 10 µM | cell death | 95.7% |
| CC(C)(C)c1cnc(CSc2cnc(NC(=O)C3CCN(CCCCCCCCSc4cccc5c4C(=O)N(C4CCC(=O)NC4=O)C5=O)CC3)s2)o1 (centres unmarked) | HH | cell growth or viability, CCK-8 | 0.2 µM | viability | 10.7% |

| SMILES | cell line | assay | setting | measurement | result |
| --- | --- | --- | --- | --- | --- |
| Nc1ncnc2c1c(/C=C/C(=O)N1CCC(CCO)CC1)nn2CC1CCCC1 | OE33 | cell growth or viability, resazurin | 5 days | EC50 | > 30 µM |
| CCOC(=O)c1nn(-c2cccc(Cl)c2)/c(=N/N=C(\C)c2ccc(NC(=O)c3ccc(Cl)cc3)cc2)s1 | HepG2 | cell growth or viability, MTT | 5 µM | viability | 2.59% |
| CN(C)C1CCCN(C(=O)/C=C/c2nn(CC3CCCC3)c3ncnc(N)c23)C1 (centres unmarked) | OE33 | cell growth or viability, resazurin | 5 days | EC50 | > 30 µM |
| CC(=NNC(=O)c1ccncc1)c1ccc(Nc2nnc(-c3ccc(Cl)cc3)c3ccccc23)cc1 | HepG2 | cell growth or viability, MTT | 0.312 µM | cell death | 64.7% |
| CC(C)(C)c1cnc(CSc2cnc(NC(=O)C3CCN(C(=O)CCCSc4cccc5c4C(=O)N(C4CCC(=O)NC4=O)C5=O)CC3)s2)o1 (centres unmarked) | HH | cell growth or viability, CCK-8 | 0.1 µM | viability | 98% |
| CNc1ncc2c(/C=C/C(=O)N3CCC(OC)CC3)nn(Cc3ccccc3OC)c2n1 | OE33 | cell growth or viability, resazurin | 5 days | EC50 | 7.72 µM |
| CC(C)(C)c1cnc(CSc2cnc(NC(=O)C3CCN(CCCCSc4cccc5c4C(=O)N(C4CCC(=O)NC4=O)C5=O)CC3)s2)o1 (centres unmarked) | HH | cell growth or viability, CCK-8 | 10 nM | viability | 105% |
| Nc1ncnc2c1c(/C=C/C(=O)N1CCOCC1)nn2CC1CCCC1 | OE33 | cell growth or viability, resazurin | 5 days | EC50 | > 30 µM |
| Cc1cc(C)n(C(C(=O)OC(C)C)n2nc(C)cc2C)n1 | A-431 | cell growth or viability, MTT | 72 h | IC50 | > 50 µM |
| CNc1ncc2c(/C=C/C(=O)N3CCC(OC)CC3)nn(CC3CCCC3)c2n1 | OE33 | cell growth or viability, resazurin | 5 days | EC50 | 6.72 µM |
| CC(=NNC(=O)c1ccccc1Br)c1ccc(Nc2nnc(-c3ccc(Cl)cc3)c3ccccc23)cc1 | HepG2 | cell growth or viability, MTT | 5 µM | cell death | 95.6% |
| Nc1ncnc2c1c(/C=C/C(=O)N1CCCC1)nn2CC1CCCC1 | OE33 | cell growth or viability, resazurin | 5 days | EC50 | > 30 µM |
| O=C(Nc1ccc(Oc2nnc(-c3ccc(Cl)cc3)c3ccccc23)cc1)c1cccc([N+](=O)[O-])c1 | HepG2 | cell growth or viability, MTT | 0.625 µM | cell death | 32.3% |
| CC(=O)c1nn(-c2ccccc2Cl)/c(=N/N=C(\C)c2ccc(NC(=O)c3ccccc3)cc2)s1 | HepG2 | cell growth or viability, MTT | 0.625 µM | viability | 5.95% |
| CC1CCN(C(=O)/C=C/c2nn(CC3CCCC3)c3ncnc(N)c23)CC1 | OE33 | cell growth or viability, resazurin | 5 days | EC50 | > 30 µM |
| CC(=O)Nc1ccc(Oc2nnc(-c3ccc(Cl)cc3)c3ccccc23)cc1 | HepG2 | cell growth or viability, MTT | 5 µM | cell death | 93.5% |
